Measured values from PMC12823633 (Cancer Chemotherapy and Pharmacology, 2026).

Experiments:
[1] = TAS-115 trough plasma concentrations; assay type: in vivo, human (patients with solid tumors)
CYP3A = settings: time-dependent inhibition; ref unpublished inhouse data; cited from earlier work
[2] = Adverse events, continuous administration period; assay type: in vivo, human (patients with solid tumors)
CYP2C19 = settings: read-out: IC50, reversible inhibition; ref unpublished inhouse data; cited from earlier work
CYP2C8 = settings: read-out: IC50, reversible inhibition; ref unpublished inhouse data; cited from earlier work
CYP2C9 = settings: read-out: IC50, reversible inhibition; ref unpublished inhouse data; cited from earlier work
CYP2B6 = settings: read-out: IC50, reversible inhibition; ref unpublished inhouse data; cited from earlier work
solid tumors = assay: Anti-tumor efficacy, continuous administration period; assay type: in vivo, human (patients with solid tumors)
Outline: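 Open-label single-arm multicenter study in Japan. Test compound 250 mg given orally, fasted, on 5 consecutive days from Day 1 of repeated 21-day cycles (2 days off), until discontinuation. Investigator-assessed per RECIST 1.1. ORR is the % with best response CR/PR; DCR is the % with CR/PR/SD. OS in osteosarcoma runs from enrollment to death from any cause, censored at the last recorded follow-up or observation.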

[3] = Adverse events, DDI evaluation period; assay type: in vivo, human (patients with solid tumors)
[4] = Continuous Administration Period (N=18)
[5] = continuous administration period
[6] = All patients (N=16), efficacy-evaluable
[7] = After Administration of TAS-115, DDI period (N=18)
[8] = Entire DDI Evaluation Period (N=18)

CNC(=O)c1cc2c(Oc3ccc(NC(=S)NC(=O)Cc4ccccc4)cc3F)ccnc2cc1OC [TAS-115, pamufetinib]
trough plasma concentration, arithmetic mean (standard deviation) ([1]; Day 4, 250 mg once daily oral): 834.5 (318.68) ng/mL
trough plasma concentration, arithmetic mean (standard deviation) ([1]; Day 5, 250 mg once daily oral): 881.6 (378.03) ng/mL
concentration at 24 h ([1]; human, plasma, po, 250 mg): 576 ng/mL
concentration of the inhibitor required to achieve 50% of the maximum inactivation rate (CYP3A): 28.5 µmol/L
maximum inactivation rate constant (CYP3A): 0.0650 min⁻¹
Any >=Grade 3 TEAEs [2, 4]: 8 (44.4) N (%)
Any >=Grade 3 TRAEs Related to TAS-115 [2, 4]: 6 (33.3) N (%)
Any SAEs [2, 4]: 5 (27.8) N (%)
Any TEAEs [2, 4]: 18 (100.0) N (%)
Any TEAEs Leading to Death [2, 4]: 0 (0.0) N (%)
Any TEAEs Leading to Discontinuation of Study Medication [2, 4]: 1 (5.6) N (%)
Any TEAEs Leading to Dose Interruption of TAS-115 [2, 4]: 10 (55.6) N (%)
Any TEAEs Leading to Dose Reduction of TAS-115 [2, 4]: 1 (5.6) N (%)
Any TRAEs Leading to Death [2, 4]: 0 (0.0) N (%)
Any TRAEs Leading to Discontinuation of Study Medication [2, 4]: 1 (5.6) N (%)
Any TRAEs Related to TAS-115 [2, 4]: 17 (94.4) N (%)
Any TRAEs Related to TAS-115 Leading to Dose Interruption of TAS-115 [2, 4]: 9 (50.0) N (%)
Any TRAEs Related to TAS-115 Leading to Dose Reduction of TAS-115 [2, 4]: 1 (5.6) N (%)
Any Treatment-Related SAEs [2, 4]: 2 (11.1) N (%)
Grade 3 rash maculo-papular leading to discontinuation of TAS-115 [2, 5]: One patient
TEAE blood creatine phosphokinase (CK) increased [2, 5]: 27.8%
TRAE of ≥ Grade 3 related to TAS-115: anaemia [2, 5]: 11.1%
TRAE related to TAS-115: alanine aminotransferase increased [2, 5]: 33.3%
TRAE related to TAS-115: anemia [2, 5]: 27.8%
TRAE related to TAS-115: aspartate aminotransferase increased [2, 5]: 55.6%
TRAE related to TAS-115: blood CK increased [2, 5]: 27.8%
TRAE related to TAS-115: platelet count decreased [2, 5]: 22.2%
TRAE related to TAS-115: rash [2, 5]: 22.2%
criteria for severe drug-induced liver injury (Hy’s law) [2, 5]: No criteria for severe drug-induced liver injury (Hy’s law) were met
patients reporting TEAEs [2, 5]: 100%
patients requiring dose interruption by AEs [2, 5]: 55.6%
patients requiring dose reduction due to AEs related to TAS-115 [2, 5]: 5.6%
patients with SAEs [2, 5]: 27.8%
patients with TEAEs of ≥ Grade 3 [2, 5]: 44.4%
patients with TRAEs of ≥ Grade 3 related to TAS-115 [2, 5]: 33.3%
patients with TRAEs related to TAS-115 [2, 5]: 94.4%
deaths ([2]; continuous administration period or within 30 days following discontinuation): No deaths occurred
IC50 (CYP2C19): 4.23 µM
IC50 (CYP2C8): 0.563 µM
IC50 (CYP2C9): 2.03 µM
IC50 (CYP2B6): 6.03 µM
CR (solid tumors; [6]): 0 (0.0) N (%)
Disease control rate (CR+PR+SD) (solid tumors; [6]): 6 (37.5) N (%)
PD (solid tumors; [6]): 10 (62.5) N (%)
PR (solid tumors; [6]): 1 (6.3) N (%)
Progression-free survival, Censored (solid tumors; [6]): 2 (12.5) N (%)
Progression-free survival, Event (solid tumors; [6]): 14 (87.5) N (%)
Progression-free survival, Median (solid tumors; [6]): 2.1 month
Response rate (CR+PR) (solid tumors; [6]): 1 (6.3) N (%)
CR (solid tumors; Osteosarcoma (N=4)): 0 (0.0) N (%)
Disease control rate (CR+PR+SD) (solid tumors; Osteosarcoma (N=4)): 2 (50.0) N (%)
Overall survival, Censored (solid tumors; Osteosarcoma (N=4)): 1 (25.0) N (%)
Overall survival, Event (solid tumors; Osteosarcoma (N=4)): 3 (75.0) N (%)
Overall survival, Median (solid tumors; Osteosarcoma (N=4)): 13.8 month
PD (solid tumors; Osteosarcoma (N=4)): 2 (50.0) N (%)
PR (solid tumors; Osteosarcoma (N=4)): 1 (25.0) N (%)
Progression-free survival, Censored (solid tumors; Osteosarcoma (N=4)): 0 (0.0) N (%)
Progression-free survival, Event (solid tumors; Osteosarcoma (N=4)): 4 (100.0) N (%)
Progression-free survival, Median (solid tumors; Osteosarcoma (N=4)): 7.0 month
Response rate (CR+PR) (solid tumors; Osteosarcoma (N=4)): 1 (25.0) N (%)
DCR (solid tumors; patients with solid tumors, 16 evaluable): 37.5%
Any >=Grade 3 TEAEs [3, 7]: 2 (11.1) N (%)
Any >=Grade 3 TRAEs [3, 7]: 1 (5.6) N (%)
Any >=Grade 3 TRAEs Related to TAS-115 [3, 7]: 1 (5.6) N (%)
Any SAEs [3, 7]: 0 (0.0) N (%)
Any TEAEs [3, 7]: 15 (83.3) N (%)
Any TEAEs Leading to Death [3, 7]: 0 (0.0) N (%)
Any TEAEs Leading to Discontinuation of Study Medication [3, 7]: 0 (0.0) N (%)
Any TEAEs Leading to Dose Interruption of TAS-115 [3, 7]: 0 (0.0) N (%)
Any TEAEs Leading to Dose Reduction of TAS-115 [3, 7]: 0 (0.0) N (%)
Any TRAEs [3, 7]: 15 (83.3) N (%)
Any TRAEs Leading to Death [3, 7]: 0 (0.0) N (%)
Any TRAEs Leading to Discontinuation of Study Medication [3, 7]: 0 (0.0) N (%)
Any TRAEs Related to TAS-115 [3, 7]: 14 (77.8) N (%)
Any TRAEs Related to TAS-115 Leading to Dose Interruption of TAS-115 [3, 7]: 0 (0.0) N (%)
Any TRAEs Related to TAS-115 Leading to Dose Reduction of TAS-115 [3, 7]: 0 (0.0) N (%)
Any Treatment-Related SAEs [3, 7]: 0 (0.0) N (%)
Grade 3 or higher TRAE (anaemia) attributed to TAS-115 ([3]; DDI evaluation period): one patient
patients reporting TEAEs ([3]; DDI evaluation period): 83.3%
patients with TRAEs ([3]; DDI evaluation period): 83.3%
patients with TRAEs related to TAS-115 ([3]; DDI evaluation period): 14 patients
patients with TEAEs of ≥ Grade 3 ([3]; DDI evaluation period, anemia and lipase increased): 11.1%
Any >=Grade 3 TEAEs [3, 8]: 2 (11.1) N (%)
Any >=Grade 3 TRAEs [3, 8]: 1 (5.6) N (%)
Any >=Grade 3 TRAEs Related to TAS-115 [3, 8]: 1 (5.6) N (%)
Any SAEs [3, 8]: 0 (0.0) N (%)
Any TEAEs [3, 8]: 15 (83.3) N (%)
Any TEAEs Leading to Death [3, 8]: 0 (0.0) N (%)
Any TEAEs Leading to Discontinuation of Study Medication [3, 8]: 0 (0.0) N (%)
Any TEAEs Leading to Dose Interruption of TAS-115 [3, 8]: 0 (0.0) N (%)
Any TEAEs Leading to Dose Reduction of TAS-115 [3, 8]: 0 (0.0) N (%)
Any TRAEs [3, 8]: 15 (83.3) N (%)
Any TRAEs Leading to Death [3, 8]: 0 (0.0) N (%)
Any TRAEs Leading to Discontinuation of Study Medication [3, 8]: 0 (0.0) N (%)
Any TRAEs Related to TAS-115 [3, 8]: 14 (77.8) N (%)
Any TRAEs Related to TAS-115 Leading to Dose Interruption of TAS-115 [3, 8]: 0 (0.0) N (%)
Any TRAEs Related to TAS-115 Leading to Dose Reduction of TAS-115 [3, 8]: 0 (0.0) N (%)
Any Treatment-Related SAEs [3, 8]: 0 (0.0) N (%)
